Measured values taken from ChEMBL document CHEMBL1150393, “Evaluation of radiolabeled (hetero)aromatic analogues of N-(2-diethylaminoethyl)-4-iodobenzamide for imaging and targeted radionuclide therapy of melanoma” (J Med Chem, 2008).

Tests used:
Settings in all cases: in vivo
Lung [1] = experiment: Biodistribution in lung of C57BL/6 mouse bearing mouse B16-F0 cells at 0.74 to 0.92 MBq, iv after 1 hr; assay type: ADME, organism-based
Outline: (§1)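 Male C57BL6 mice with s.c. left-flank B16-F0 melanoma (5 × 10⁵ cells in PBS). Two mice per time point frozen in liquid nitrogen after CO₂ sacrifice. Eight 40 µm whole-body cryosections per mouse read by multiwire proportional counter. cpm/mm² converted to kBq/g and expressed as %ID/g.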

[2] = Ratio of drug level in tumor to liver of C57BL/6 mouse bearing mouse B16-F0 cells at 0.74 to 0.92 MBq, iv after 6 hrs; assay type: ADME, organism-based
Outline: (§2)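 Tumour and organ radioactive concentrations came from whole-body cryosection counting (40 µm slices, eight per mouse, two mice per time) after tail-vein injection of the [¹²⁵I]-labelled compound (0.1 µmol) into male C57BL6 mice bearing s.c. B16-F0 melanoma. Each value is the ratio of the tumour concentration to the organ concentration.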

Spleen [3] = experiment: Biodistribution in spleen of C57BL/6 mouse bearing mouse B16-F0 cells at 0.74 to 0.92 MBq, iv after 1 hr; assay type: ADME, organism-based
Outline: (§3)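 [¹²⁵I]-labelled compound given iv by tail vein (0.1 µmol per mouse) to male C57BL6 mice bearing s.c. B16-F0 flank tumours (5 × 10⁵ cells in PBS). Two mice per time point were killed by CO₂, frozen in liquid nitrogen and cut into 40 µm cryosections, eight slices per mouse. Slice radioactivity was read on a multiwire proportional counter, converted to kBq/g and reported as %ID/g.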

[4] = Biodistribution in intestinal content of C57BL/6 mouse bearing mouse B16-F0 cells at 0.74 to 0.92 MBq, iv after 1 hr; assay type: ADME, organism-based; outline: as §1
[5] = Biodistribution in intestinal content of C57BL/6 mouse bearing mouse B16-F0 cells at 0.74 to 0.92 MBq, iv after 6 hrs; assay type: ADME, organism-based; outline: as §1
Muscle tissue [6] = experiment: Biodistribution in muscle of C57BL/6 mouse bearing mouse B16-F0 cells at 0.74 to 0.92 MBq, iv after 3 hrs; assay type: ADME, organism-based; outline: as §1
Spleen [7] = experiment: Biodistribution in spleen of C57BL/6 mouse bearing mouse B16-F0 cells at 0.74 to 0.92 MBq, iv after 6 hrs; assay type: ADME, organism-based; outline: as §3
Lung [8] = experiment: Biodistribution in lung of C57BL/6 mouse bearing mouse B16-F0 cells at 0.74 to 0.92 MBq, iv after 6 hrs; assay type: ADME, organism-based; outline: as §1
Lung [9] = experiment: Biodistribution in lung of C57BL/6 mouse bearing mouse B16-F0 cells at 0.74 to 0.92 MBq, iv after 3 hrs; assay type: ADME, organism-based; outline: as §1
Pancreas = experiment: Biodistribution in pancreas of C57BL/6 mouse bearing mouse B16-F0 cells at 0.74 to 0.92 MBq, iv after 1 hr; assay type: ADME, organism-based; outline: as §1
Kidney [10] = experiment: Biodistribution in kidney of C57BL/6 mouse bearing mouse B16-F0 cells at 0.74 to 0.92 MBq, iv after 3 hrs; assay type: ADME, organism-based; outline: as §1
[11] = Biodistribution in uvea of C57BL/6 mouse bearing mouse B16-F0 cells at 0.74 to 0.92 MBq, iv after 1 hr; assay type: ADME, organism-based, Uveal tract; outline: as §3
Liver = experiment: Biodistribution in liver of C57BL/6 mouse bearing mouse B16-F0 cells at 0.74 to 0.92 MBq, iv after 1 hr; assay type: ADME, organism-based; outline: as §1
Kidney [12] = experiment: Biodistribution in kidney of C57BL/6 mouse bearing mouse B16-F0 cells at 0.74 to 0.92 MBq, iv after 6 hrs; assay type: ADME, organism-based; outline: as §1
Brain = experiment: Biodistribution in brain of C57BL/6 mouse bearing mouse B16-F0 cells at 0.74 to 0.92 MBq, iv after 1 hr; assay type: ADME, organism-based; outline: as §1
[13] = Biodistribution in tumor of C57BL/6 mouse bearing mouse B16-F0 cells at 0.74 to 0.92 MBq, iv after 6 hrs; assay type: ADME, organism-based, Neoplasm; outline: as §3
Muscle tissue [14] = experiment: Biodistribution in muscle of C57BL/6 mouse bearing mouse B16-F0 cells at 0.74 to 0.92 MBq, iv after 1 hr; assay type: ADME, organism-based; outline: as §1
[15] = Biodistribution in tumor of C57BL/6 mouse bearing mouse B16-F0 cells at 0.74 to 0.92 MBq, iv after 1 hr; assay type: ADME, organism-based, Neoplasm; outline: as §3
[16] = Ratio of drug level in tumor to liver of C57BL/6 mouse bearing mouse B16-F0 cells at 0.74 to 0.92 MBq, iv after 3 hrs; assay type: ADME, organism-based; outline: as §2
[17] = Biodistribution in uvea of C57BL/6 mouse bearing mouse B16-F0 cells at 0.74 to 0.92 MBq, iv after 24 hrs; assay type: ADME, organism-based, Uveal tract; outline: as §3
Blood [18] = experiment: Biodistribution in blood of C57BL/6 mouse bearing mouse B16-F0 cells at 0.74 to 0.92 MBq, iv after 1 hr; assay type: ADME, organism-based; outline: as §1
Spleen [19] = experiment: Biodistribution in spleen of C57BL/6 mouse bearing mouse B16-F0 cells at 0.74 to 0.92 MBq, iv after 3 hrs; assay type: ADME, organism-based; outline: as §3
Blood [20] = experiment: Biodistribution in blood of C57BL/6 mouse bearing mouse B16-F0 cells at 0.74 to 0.92 MBq, iv after 3 hrs; assay type: ADME, organism-based; outline: as §1
[21] = Biodistribution in tumor of C57BL/6 mouse bearing mouse B16-F0 cells at 0.74 to 0.92 MBq, iv after 72 hrs; assay type: ADME, organism-based, Neoplasm; outline: as §3
Muscle tissue [22] = experiment: Biodistribution in muscle of C57BL/6 mouse bearing mouse B16-F0 cells at 0.74 to 0.92 MBq, iv after 6 hrs; assay type: ADME, organism-based; outline: as §1
[23] = Ratio of drug level in tumor to brain of C57BL/6 mouse bearing mouse B16-F0 cells at 0.74 to 0.92 MBq, iv after 3 hrs; assay type: ADME, organism-based; outline: as §2
[24] = Biodistribution in Stomach content of C57BL/6 mouse bearing mouse B16-F0 cells at 0.74 to 0.92 MBq, iv after 6 hrs; assay type: ADME, organism-based; outline: as §1
[25] = Biodistribution in intestinal content of C57BL/6 mouse bearing mouse B16-F0 cells at 0.74 to 0.92 MBq, iv after 3 hrs; assay type: ADME, organism-based; outline: as §1
[26] = Biodistribution in tumor of C57BL/6 mouse bearing mouse B16-F0 cells at 0.74 to 0.92 MBq, iv after 24 hrs; assay type: ADME, organism-based, Neoplasm; outline: as §3
[27] = Biodistribution in Stomach content of C57BL/6 mouse bearing mouse B16-F0 cells at 0.74 to 0.92 MBq, iv after 24 hrs; assay type: ADME, organism-based; outline: as §1
Thyroid gland [28] = experiment: Biodistribution in thyroid of C57BL/6 mouse bearing mouse B16-F0 cells at 0.74 to 0.92 MBq, iv after 24 hrs; assay type: ADME, organism-based; outline: as §3
Thyroid gland [29] = experiment: Biodistribution in thyroid of C57BL/6 mouse bearing mouse B16-F0 cells at 0.74 to 0.92 MBq, iv after 6 hrs; assay type: ADME, organism-based; outline: as §3
[30] = Biodistribution in intestinal content of C57BL/6 mouse bearing mouse B16-F0 cells at 0.74 to 0.92 MBq, iv after 24 hrs; assay type: ADME, organism-based; outline: as §1

| Drug uptake (Lung [1]) | Ratio [2] | Drug uptake (Spleen [3]) | Drug uptake [4] | Drug uptake [5] | Drug uptake (Lung [8]) | Drug uptake (Lung [9]) | Drug uptake (Pancreas) | Drug uptake (Kidney [10]) | Drug uptake [11] | Drug uptake (Liver) | Drug uptake (Kidney [12]) | Drug uptake (Brain) | Drug uptake [13] | Drug uptake (Muscle tissue [14]) | Drug uptake [15] | Ratio [16] | Drug uptake [17] | Drug uptake (Blood [18]) | Drug uptake (Spleen [19]) | Compound | also measured |
| --- | --- | --- | --- | --- | --- | --- | --- | --- | --- | --- | --- | --- | --- | --- | --- | --- | --- | --- | --- | --- | --- |
| 11.82 % ID/g | 3.28 | 9.7 % ID/g | 7.82 % ID/g | 18.72 % ID/g | 2.12 % ID/g | 4.43 % ID/g | 10.18 % ID/g | 5.65 % ID/g | 13.21 % ID/g | 9.46 % ID/g | 3.07 % ID/g | 4.37 % ID/g | 9 % ID/g | 1.92 % ID/g | 13 % ID/g | 2.4 | 12.28 % ID/g | 2.97 % ID/g | 2.59 % ID/g | CCN(CC)CCNC(=O)c1ccc2cc([125I])ccc2c1.Cl | Drug uptake (Muscle tissue [6]): 0.83 % ID/g; Drug uptake (Spleen [7]): 8.05 % ID/g; Drug uptake (Blood [20]): 1.77 % ID/g; Drug uptake [21]: 1.5 % ID/g; Drug uptake (Muscle tissue [22]): 0.38 % ID/g; Ratio [23]: 14.6; Drug uptake [24]: 10.79 % ID/g; Drug uptake [25]: 25.85 % ID/g; Drug uptake [26]: 7 % ID/g; Drug uptake [27]: 3.1 % ID/g |
| 7.59 % ID/g | 3.33 | 5.44 % ID/g | 13.44 % ID/g | 2.98 % ID/g | 3.21 % ID/g | 3.96 % ID/g | 3.94 % ID/g | 3.26 % ID/g | 16.66 % ID/g | 5.14 % ID/g | 3.5 % ID/g | 0.64 % ID/g | 7 % ID/g | 1.48 % ID/g | 15.5 % ID/g | 3.08 | 6.07 % ID/g | 6.67 % ID/g | 2.68 % ID/g | CCN(CC)CCNC(=O)c1ccc([125I])nc1.Cl.Cl | Drug uptake (Spleen [7]): 2.35 % ID/g; Drug uptake (Thyroid gland [28]): 111.3 % ID/g; Drug uptake (Thyroid gland [29]): 7.92 % ID/g; Drug uptake (Blood [20]): 4.22 % ID/g; Drug uptake [21]: 0.9 % ID/g; Drug uptake (Muscle tissue [22]): 0.53 % ID/g; Ratio [23]: 42.14; Drug uptake [24]: 50.21 % ID/g; Drug uptake [25]: 4.94 % ID/g; Drug uptake [26]: 2.7 % ID/g; Drug uptake [27]: 1.46 % ID/g |
| 2.36 % ID/g | 7.69 | 5.38 % ID/g | 32.83 % ID/g | 43.48 % ID/g | 1.26 % ID/g | 1.87 % ID/g | 1.78 % ID/g | 1.51 % ID/g | 24.11 % ID/g | 3.92 % ID/g | 1.2 % ID/g | 0.35 % ID/g | 11.4 % ID/g | 0.86 % ID/g | 23.2 % ID/g | 6.1 | 10 % ID/g | 2.21 % ID/g | 0.93 % ID/g | CCN(CC)CCNC(=O)c1ccc2cncc([125I])c2n1.Cl.Cl | Drug uptake (Muscle tissue [6]): 0.43 % ID/g; Drug uptake (Thyroid gland [28]): 115.66 % ID/g; Drug uptake (Thyroid gland [29]): 56.95 % ID/g; Drug uptake (Blood [20]): 1.88 % ID/g; Drug uptake [21]: 3.3 % ID/g; Drug uptake (Muscle tissue [22]): 0.24 % ID/g; Drug uptake [30]: 0.82 % ID/g; Ratio [23]: 32.18; Drug uptake [24]: 9.17 % ID/g; Drug uptake [25]: 47.65 % ID/g; Drug uptake [26]: 8.4 % ID/g; Drug uptake [27]: 0.62 % ID/g |
